Screening data as filed in PubChem.
TAAR1 ag – human TAAR1 agonism. Q96RJ0. CHO RD-HGA16 TAAR1, Fluo-8 calcium fluorescence; vehicle wells 0%, saturating PEA agonist 100%. activation, % at 3 µM. 360,000 tested, 0.99% active. AID 624467;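 active = activation above the mean activation of all test compounds in the run plus 3 SD, cut at about 38% in these data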
Target sequence (Q96RJ0 whole entry, looked up): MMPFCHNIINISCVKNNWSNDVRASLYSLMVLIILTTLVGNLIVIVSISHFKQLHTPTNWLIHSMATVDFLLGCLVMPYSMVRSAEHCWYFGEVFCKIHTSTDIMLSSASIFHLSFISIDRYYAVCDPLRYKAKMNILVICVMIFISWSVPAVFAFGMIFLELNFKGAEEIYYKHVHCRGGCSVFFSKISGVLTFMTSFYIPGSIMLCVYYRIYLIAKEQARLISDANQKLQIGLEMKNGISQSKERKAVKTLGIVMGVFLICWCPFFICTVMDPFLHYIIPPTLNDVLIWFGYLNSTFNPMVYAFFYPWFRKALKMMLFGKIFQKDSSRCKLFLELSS
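Test system: RD-HGA16 (CHO) cells co-expressing Gα16 and hTAAR1 / Benchmarks: DMSO vehicle as 0%, PEA at EC100 as 100% / Repeats: no replicates (n 1) / Measure: % activation from peak over basal fluorescence ratio, DMSO-to-PEA scaled / Timing: 17-24 h plating, Fluo-8 75 min 37 °C, 30 min RT / Technique: kinetic Fluo-8 calcium fluorescence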
OX1R antag-1 – OX1R (human) antagonism; inhibition, % at 6.6 µM; 330,000 tested, 1.8% active; OX1R-expressing cells, FRET antagonist read-out; O43613; in the data active = inhibition mostly above about 38%, no sharp cut-off; inactive = mostly below about 40%;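 note: 0% = agonist challenge alone and 100% = reference antagonist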
TAAR1 antagonist – human TAAR1 antagonism; Q96RJ0; CHO RD-HGA16 TAAR1, Fluo-8 calcium fluorescence, antagonist; inhibition, % at 3 µM; 360,000 tested, 1.5% active; AID 624466;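 active = inhibition above a per-plate cutoff, the mean inhibition of test compounds on that plate plus 3 SD, cut at about 49% in these data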;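 note: 0% = DMSO plus EC80 beta-PEA response and 100% = DMSO alone without agonist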
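Assay system: CHO-derived RD-HGA16 cells stably expressing human TAAR1 plus Gα16. Timing: 140 s kinetic read after compound, 140 s after agonist. Technique: kinetic Fluo-8 calcium fluorescence measurement. Measure: % inhibition of agonist calcium response.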
OX1R antag-2 – human HCRTR1 antagonism; CHO/OX1R cells, Fluo-8 calcium fluorescence, orexin A; inhibition, % at 5 µM; 330,000 tested, 0.43% active; AID 434989;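 active = inhibition above its plate's threshold, mean inhibition of all tested compounds on the plate plus 3 SD, cut at about 37% in these data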;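 note: 0% = orexin A challenge wells and 100% = SB-334867-A antagonist wells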
NTR1 ag – NTR1 (human) agonism; P30989; NTR1-U2OS beta-arrestin-GFP spot imaging, agonist mode; activation, % at 20 µM; 330,000 tested, 0.17% active; AID 493036;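 active = activation at or above 40% of the spot to cytoplasm intensity ratio, with at least 20 cells analyzed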;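 note: 0% = DMSO without peptide and 100% = 100 nM NTR1 peptide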
Target sequence (P30989 whole entry, looked up): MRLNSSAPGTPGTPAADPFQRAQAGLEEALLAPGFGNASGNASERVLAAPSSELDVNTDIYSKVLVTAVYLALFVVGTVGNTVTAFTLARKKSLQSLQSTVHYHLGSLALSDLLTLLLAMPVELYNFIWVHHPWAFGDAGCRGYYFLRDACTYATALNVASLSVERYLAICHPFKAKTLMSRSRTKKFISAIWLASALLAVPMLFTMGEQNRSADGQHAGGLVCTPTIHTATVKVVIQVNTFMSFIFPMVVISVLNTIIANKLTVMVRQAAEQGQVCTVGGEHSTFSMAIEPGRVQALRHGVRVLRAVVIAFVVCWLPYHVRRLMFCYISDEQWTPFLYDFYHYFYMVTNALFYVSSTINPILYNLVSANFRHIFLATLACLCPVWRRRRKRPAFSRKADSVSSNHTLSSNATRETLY
CHO parental Ca – signal in parental CHO cells, OX1R antagonist counter-screen | parental CHO-K1, ATP-induced calcium, Fluo-8 fluorescence | inhibition, % at 5.6 µM | 330,000 tested, 0.63% active | AID 463079;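 active = inhibition above that plate's mean sample inhibition plus 3 SD, cut at about 26% in these data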;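 note: 0% = ATP-challenged DMSO wells and 100% = DMSO wells without ATP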
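test system = CHO parental line | reagent = ATP stimulus | measured by = intracellular calcium via Fluo-8 no-wash fluorescent dye | control set = ATP and no-ATP DMSO wells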
TAAR1 nonsel count – counter-screen for TAAR1 antagonists: nonselective antagonists | AID 651780 | inhibition, % at 3 µM | shares compounds with TAAR1 antagonist | 2,400 tested, 77% active | counterscreen cell line, calcium fluorescence, antagonist mode; in the data active = inhibition above about 22%;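 note: CHO-Ga16 host cells stimulated with ATP at an EC80 level; 0% = agonist EC80 plus vehicle and 100% = vehicle without agonist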
TAAR1 antag conf – human TAAR1 antagonism, confirmed | shares compounds with TAAR1 antagonist | TAAR1-expressing cells, fluorescence antagonist read-out | inhibition, % at 3 µM | 2,400 tested, 40% active | AID 651785; in the data active = inhibition above about 49%;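 note: CHO-Ga16 host cells challenged with agonist PEA near its EC80; 0% = agonist at EC80 plus vehicle and 100% = vehicle with no agonist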
Ga16 nonsel ag – counter-screen for TAAR1 antagonists: nonselective Ga16 agonists; Ga16-expressing cells, calcium fluorescence, agonist counterscreen; shares compounds with TAAR1 antagonist; activation, % at 3 µM; 2,400 tested, 18% active; AID 651953; in the data active = activation above about 12%;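 note: 0% = vehicle wells and 100% = saturating stimulus response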
TAAR1 ag counter – counter-screen for human TAAR1 antagonists: TAAR1 agonists. 2,400 tested, 2% active. shares compounds with TAAR1 antagonist. hTAAR1 cell line, fluorescence activation, agonist mode. AID 651955. activation, % at 3 µM; in the data active = activation above about 37%;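 note: CHO cells stably expressing TAAR1 with calcium dye readout; 0% = DMSO vehicle and 100% = full agonist response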
Starred values were filed as active, the others as inactive. A selection: hits, their analogues and other compounds. The true share with any hit is near 4%.

Results for Cc1ccc(OCCn2cnc3cc([N+](=O)[O-])ccc3c2=O)cc1 ?
TAAR1 ag: 11; OX1R antag-1: 33; TAAR1 antagonist: 78*; OX1R antag-2: -23; NTR1 ag: 2; CHO parental Ca: -13; TAAR1 nonsel count: 31*; TAAR1 antag conf: 51*; Ga16 nonsel ag: 9; TAAR1 ag counter: 7

Results for Cc1ccccc1NC(=O)CCN1C(=O)CSC1=O ?
TAAR1 ag: -2; OX1R antag-1: 8; TAAR1 antagonist: 106*; OX1R antag-2: -16; NTR1 ag: -1; CHO parental Ca: -12; TAAR1 nonsel count: -6; TAAR1 antag conf: -6; Ga16 nonsel ag: 3; TAAR1 ag counter: 5

Results for CN(C(=O)c1cccc(NC(=O)Cc2cccc(NC(=O)C3CCCN(C(=O)CCc4ccccc4)C3)c2)c1)C1CCC1 (stereo unspecified) ?
TAAR1 ag: -2; TAAR1 antagonist: -1

Results for COc1ccc(C(C)=O)cc1COC(=O)[C@H](Cc1ccccc1)NC(=O)c1ccco1 ?
TAAR1 ag: 8; OX1R antag-1: 17; TAAR1 antagonist: 56*; OX1R antag-2: -20; NTR1 ag: 3; CHO parental Ca: -15; TAAR1 nonsel count: 22*; TAAR1 antag conf: 44; Ga16 nonsel ag: 10; TAAR1 ag counter: 13

How did O=C(COC(=O)c1ccc(Br)c(S(=O)(=O)N2CCOCC2)c1)NCCc1ccccc1 do in these assays?
TAAR1 ag: 2; OX1R antag-1: 20; TAAR1 antagonist: -1; OX1R antag-2: -20; NTR1 ag: 0; CHO parental Ca: -19

How did Cc1ccc(-n2cnnn2)c2cccnc12 do in these assays?
TAAR1 ag: 8; OX1R antag-1: 3; TAAR1 antagonist: 4; OX1R antag-2: -1; NTR1 ag: 0; CHO parental Ca: 0

Results for Cc1cc2c(nc1C)CCCN2Cc1ccccn1 ?
TAAR1 ag: 0; TAAR1 antagonist: 6

What do the screens show for `O=C1CCC(C(=O)Nc2ccc(Cl)cc2)N1` (stereo unspecified)?
TAAR1 ag: 7; OX1R antag-1: 1; TAAR1 antagonist: 5; OX1R antag-2: -19; NTR1 ag: -1; CHO parental Ca: -8

How did COC(=O)[C@H](Cc1ccccc1)NC(=O)NCCc1ccccc1F do in these assays?
TAAR1 ag: 0; OX1R antag-1: 7; TAAR1 antagonist: -6; OX1R antag-2: -5; NTR1 ag: 0; CHO parental Ca: 6

How did COc1ccc(NC(=O)CCNC(=O)c2ccc([N+](=O)[O-])cc2)cc1S(=O)(=O)N1CCCCC1 do in these assays?
TAAR1 ag: 0; TAAR1 antagonist: -34; NTR1 ag: 2

Results for CC(NC(=O)COC(=O)c1ccc([N+](=O)[O-])o1)c1ccccc1 (stereo unspecified) ?
TAAR1 ag: 5; OX1R antag-1: 33; TAAR1 antagonist: -20; OX1R antag-2: -16; NTR1 ag: 2; CHO parental Ca: -7

How did Cc1cc(C(=O)CSc2nc3ccccc3[nH]2)c(C)n1C do in these assays?
TAAR1 ag: 10; OX1R antag-1: 21; TAAR1 antagonist: 7; OX1R antag-2: -30; NTR1 ag: 2; CHO parental Ca: -12

How did O=C(Nc1ccc(Cn2cccn2)cc1)c1ccc(COc2ccccc2Br)cc1 do in these assays?
TAAR1 ag: 6; OX1R antag-1: 44; TAAR1 antagonist: 88*; OX1R antag-2: -2; NTR1 ag: 13; CHO parental Ca: -10; TAAR1 nonsel count: 37*; TAAR1 antag conf: 66*; Ga16 nonsel ag: 7; TAAR1 ag counter: 7

How did COc1cc(NC(=O)N2CCNC2=O)cc(C(=O)Nc2cccc(C(F)(F)F)c2)c1 do in these assays?
TAAR1 ag: 20; OX1R antag-1: 35; TAAR1 antagonist: 51*; OX1R antag-2: -28; NTR1 ag: -2; CHO parental Ca: -7; TAAR1 nonsel count: 19; TAAR1 antag conf: 24; Ga16 nonsel ag: 8; TAAR1 ag counter: 6

How did O=C(COc1ccc(Cl)cc1)Nc1cccc(-c2ccc(N3CCOCC3)nn2)c1 do in these assays?
TAAR1 ag: 13; OX1R antag-1: 6; TAAR1 antagonist: 68*; OX1R antag-2: -25; NTR1 ag: 6; CHO parental Ca: -4; TAAR1 nonsel count: 32*; TAAR1 antag conf: 45; Ga16 nonsel ag: 7; TAAR1 ag counter: 4

How did O=C(NCCS(=O)(=O)NCc1ccccc1Cl)c1ccc2c(c1)OCO2 do in these assays?
TAAR1 ag: 1; OX1R antag-1: 5; TAAR1 antagonist: -19; OX1R antag-2: -3; NTR1 ag: 0; CHO parental Ca: -13

How did Brc1ccccc1-c1nc2c3ccccc3ncn2n1 do in these assays?
TAAR1 ag: 9; OX1R antag-1: 21; TAAR1 antagonist: 53*; OX1R antag-2: -17; NTR1 ag: 2; CHO parental Ca: -30; TAAR1 nonsel count: 13; TAAR1 antag conf: 14; Ga16 nonsel ag: 10; TAAR1 ag counter: 15

What do the screens show for `COc1ccc(C(CNC(=O)C(Cc2ccccc2)NC(N)=O)N(C)C)cc1` (stereo unspecified)?
TAAR1 ag: -4; OX1R antag-1: 1; TAAR1 antagonist: 103*; OX1R antag-2: -19; NTR1 ag: -1; CHO parental Ca: -4; TAAR1 nonsel count: 6; TAAR1 antag conf: -2; Ga16 nonsel ag: 1; TAAR1 ag counter: 2

How did Cc1cccc(OCC(O)Cn2c(N3CCCCC3)nc3c2c(=O)n(C)c(=O)n3C)c1 (stereo unspecified) do in these assays?
TAAR1 ag: 12; OX1R antag-1: 12; TAAR1 antagonist: 64*; OX1R antag-2: -12; NTR1 ag: 6; CHO parental Ca: -15; TAAR1 nonsel count: 30*; TAAR1 antag conf: 42; Ga16 nonsel ag: 8; TAAR1 ag counter: 10
